# From ChEMBL document CHEMBL4350958, “Rational Design of Short Peptide Variants by Using Kunitzin-RE, an Amphibian-Derived Bioactivity Peptide, for Acquired Potent Broad-Spectrum Antimicrobial and Improved Therapeutic Potential of Commensalism Coinfection of Pathogens” (J Med Chem, 2019)
# Activity calls are given as the source filed them. The rule behind the calls is not given here. Where a SMILES comes first, the peptide text is derived from it.
# Tests used:
# Escherichia coli [1] = assay: Induction of cytoplasmic membrane […] in Escherichia coli ATCC 25922 assessed as increase in ONPG release at 1 to 64 uM measured at 6 mins interval for 120 mins by spectroscopically; format: organism-based
# Summary of the method: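 E. coli 25922 grown to mid-log in MHB with 2% lactose, then diluted to OD600 0.05 in 5 mM HEPES pH 7.4 with 20 mM glucose and 1.5 mM ONPG. Mixed with equal volume of peptide (1 to 64 μM) at 37 °C. OD420 read every 6 min for 0–120 min. Triplicate, three biological replicates.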
# Pseudomonas aeruginosa [2] = assay: Antibacterial activity against Pseudomonas aeruginosa ATCC 27853 at sub-MBC measured after 17 serial passages; format: functional, organism-based
# Summary of the method: (§1)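 P. aeruginosa ATCC 27853 passaged every 24 h by 100-fold dilution in MHB containing sub-MBC drug, for 30 passages. MBC was tested on the cells from each passage. Control cells were passaged in drug-free MHB. Run independently in triplicate with three biological replicates.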
# Pseudomonas aeruginosa [3] = assay: Antibacterial activity against Pseudomonas aeruginosa ATCC 27853 assessed as ratio of MBC after and before 30 serial passages at sub-MBC; format: functional; summary of the method: as §1
# [4] = test system: Salmonella enterica subsp. enterica serovar Pullorum; assay: Bactericidal activity against Salmonella pullorum ATCC 7913 incubated for 24 hrs followed by replating on agar plate and measured after overnight incubation; format: functional
# Summary of the method: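 Mid-log bacteria diluted in MHB to (0.5–1) × 10^5 CFU/mL and mixed 1:1 with peptide serially diluted in 0.2% BSA. After 24 h at 37 °C, 50 μL of each mixture was plated on agar and incubated overnight. MBC taken as the lowest concentration killing >99.9% of cells. At least three independent experiments, each with three technical replicates.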
# Staphylococcus aureus [5] = assay: Induction of morphological changes in Staphylococcus aureus ATCC 29213 assessed as cell content leakage at MBD measured after 1 hr by atomic force microscopic analysis; format: functional, organism-based
# Candida albicans = assay: Antifungal activity against Candida albicans cgmcc2.2086 assessed as ratio of MIC95 in presence of NaCl to in absence of NaCl; format: functional
# Pseudomonas aeruginosa [6] = assay: Antibacterial activity against gentamicin-resistant Pseudomonas aeruginosa ATCC 27853 measured after 24 hrs; format: functional, organism-based
# Summary of the method: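 Broth microdilution modified from NCCLS. Mid-log bacteria at (0.5–1) × 10^5 CFU mL−1 in MHB, mixed with peptides serially diluted in 0.2% BSA. Incubated 24 h at 37 °C, read at A492. MIC taken as lowest concentration giving 95% growth inhibition. At least three independent experiments, each with three technical replicates.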
# Staphylococcus aureus [7] = assay: Induction of morphological changes in Staphylococcus aureus ATCC 29213 assessed as membrane creping at MBD measured after 1 hr by atomic force microscopic analysis; format: functional, organism-based
# Escherichia coli [8] = assay: Induction of morphological changes in Escherichia coli ATCC 25922 assessed as cell content leakage at MBD measured after 1 hr by scanning electron microscopic analysis; format: functional, organism-based
# Escherichia coli [9] = assay: Induction of morphological changes in Escherichia coli ATCC 25922 assessed as pore formation at MBD measured after 1 hr by transmission electron microscopic analysis; format: functional, organism-based
# Lipid bilayer [10] = assay: Induction of membrane disruption in PG/CL/PE large unilamellar vesicles assessed as calcein-entrapped liposome leakage at 64 uM after 15 mins by spectrofluorophotometric assay relative to control
# Summary of the method: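 Calcein (70 mM)-loaded LUVs of PG/CL/PE (2:1:7 w/w/w, E. coli membrane mimic), made by freeze-thaw and 100-nm extrusion, free dye removed on Sephadex G-50. LUVs (100 μM) exposed to peptide (1–64 μM) for 15 min. Leakage read at ex 490/em 520 nm: liposomes alone are background, Triton X-100 is 100%. Independent triplicates.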
# Lipopolysaccharide (LPS) = assay: Displacement of BODIPY-TR-cadaverine from Escherichia coli O111:B4 LPS at 64 uM after 1 hr by spectrofluorophotometric method relative to control
# Summary of the method: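 E. coli O111:B4 LPS (50 μg/mL) preloaded 4 h with BODIPY-TR-cadaverine (5 μg/mL) in 50 mM Tris, pH 7.4. Mixed 1:1 with peptide (1–64 µM series), 1 h at 37 °C, then fluorescence read. Expressed as %ΔF: 0% is probe with LPS and no peptide, 100% is probe with LPS plus 10 μg/mL polymyxin B. Three technical replicates.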
# Escherichia coli [11] = assay: Induction of outer membrane permeabilization in Escherichia coli ATCC 25922 at 64 uM by NPN-dye based assay relative to control
# Summary of the method: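 Mid-log E. coli ATCC 25922 (OD600 0.2) incubated 30 min with NPN (10 μM) in 5 mM HEPES pH 7.4 with 5 mM glucose, then mixed 1:1 with peptide (1–64 μM). Fluorescence (ex 350/em 420 nm) recorded until it plateaued. Percent NPN uptake calculated relative to no peptide and to 10 μg/mL polymyxin B. Three independent experiments, triplicates.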
# Lipid bilayer [12] = assay: Induction of membrane disruption in PC/CL large unilamellar vesicles assessed as calcein-entrapped liposome leakage at 1 to 64 uM after 15 mins by spectrofluorophotometric assay relative to control; conditions: artificial membrane, 0.25 h
# Staphylococcus aureus [13] = assay: Antibacterial activity against Staphylococcus aureus ATCC 29213 assessed as ratio of MIC95 in presence of CaCl2 to in absence of CaCl2; format: functional
# Summary of the method: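 S. aureus ATCC 29213, mid-log, (0.5–1) × 10^5 CFU/mL final in MHB, with or without 2 mM CaCl2 (final). Peptide serially diluted in 0.2% BSA and mixed 1:1 with cells, 24 h at 37 °C. MIC is the lowest concentration inhibiting 95% of growth by A492. Three independent experiments, each with three technical replicates.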
# Staphylococcus aureus [14] = assay: Induction of morphological changes in Staphylococcus aureus ATCC 29213 assessed as membrane blebbing at MBD measured after 1 hr by atomic force microscopic analysis; format: functional, organism-based
# Staphylococcus aureus [15] = assay: Antibacterial activity against Staphylococcus aureus ATCC 29213 assessed as ratio of MIC95 in presence of NaCl to in absence of NaCl; format: functional
# Escherichia coli [16] = assay: Induction of cytoplasmic membrane depolarization in Escherichia coli ATCC 25922 at MIC up to 3000 secs by DiSC3-5 dye-based fluorescence spectrophotometric method; format: organism-based
# Summary of the method: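 Mid-log E. coli ATCC 25922 (OD600 0.05) equilibrated with 0.4 μM DiSC3-5 and 100 mM K+ in 5 mM HEPES pH 7.4 with 20 mM glucose until fluorescence was stably quenched. Peptide then added in a 1-cm cuvette, and fluorescence (ex 622/em 670 nm) followed from 0 to 3000 s. Triplicate independent runs.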
# RAW264.7 = assay: Cytotoxicity against mouse RAW264.7 cells assessed as reduction in cell viability at 2 to 64 uM measured after 18 to 24 hrs by MTT assay relative to control; format: cell-based; conditions: raw264.7, 64 µM
# Summary of the method: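 MTT assay: RAW264.7 cells seeded at 1.0–2.0×10^4 per well and exposed to peptide (2–64 µM) for 18–24 h at 37 °C in 5% CO2. MTT (0.5 mg/mL) added for 4 h, formazan dissolved in DMSO, read at 570 nm. At least three independent experiments with triplicate wells.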
Molecule,Activity (Escherichia coli [1]),Activity (Pseudomonas aeruginosa [2]),Ratio (Pseudomonas aeruginosa [3]),MBC>99.9 [4] [µM],Ratio (Candida albicans),Activity (Lipid bilayer [10]) [%],Activity (Escherichia coli [11]) [%],Ratio (Staphylococcus aureus [15]),further results
CC[C@H](C)[C@H](NC(=O)CN)C(=O)NCC(=O)N[C@@H](C)C(=O)N[C@H](C(=O)N[C@@H](CC(C)C)C(=O)N[C@@H](CCCCN)C(=O)N[C@H](C(=O)N[C@@H](CC(C)C)C(=O)N[C@H](C(=O)N[C@H](C(=O)NCC(=O)N[C@@H](CC(C)C)C(=O)N1CCC[C@H]1C(=O)N[C@@H](C)C(=O)N[C@@H](CC(C)C)C(=O)N[C@H](C(=O)N[C@@H](CO)C(=O)N[C@@H](Cc1c[nH]c2ccccc12)C(=O)N[C@H](C(=O)N[C@@H](CCCCN)C(=O)N[C@@H](CCCNC(=N)N)C(=O)N[C@@H](CCCCN)C(=O)N[C@@H](CCCNC(=N)N)C(=O)N[C@@H](CCC(N)=O)C(=O)N[C@@H](CCC(N)=O)C(N)=O)[C@@H](C)CC)[C@@H](C)CC)[C@@H](C)O)[C@@H](C)O)C(C)C)C(C)C [MELITTIN],Active,inactive,128,,,,,,
POLYMYXIN B,,,,1,,,,,
H-AARIILRWRFR-NH2,,,,,4,65,110,4,Activity (Staphylococcus aureus [5]): Active; Activity (Pseudomonas aeruginosa [6]): Active; Activity (Staphylococcus aureus [7]): Active; Activity (Escherichia coli [8]): Active; Activity (Escherichia coli [9]): Active; Activity (Lipopolysaccharide (LPS)): 180%; Activity (Lipid bilayer [12]): < 5%; Ratio (Staphylococcus aureus [13]): 4; Activity (Staphylococcus aureus [14]): Active
GENTAMICIN,,inactive,32,2,,,,,
CC[C@H](C)[C@H](NC(=O)[C@H](CCCCN)NC(=O)[C@H](C)NC(=O)[C@H](C)N)C(=O)N[C@H](C(=O)N[C@@H](CC(C)C)C(=O)N[C@@H](CC(N)=O)C(=O)N1CCC[C@H]1C(=O)N[C@@H](CCCCN)C(=O)N[C@@H](Cc1ccccc1)C(=O)N[C@@H](CCCNC(=N)N)C(=O)N[C@@H](CS)C(=O)N[C@@H](CCCCN)C(=O)N[C@@H](C)C(=O)N[C@@H](C)C(=O)N[C@@H](Cc1ccccc1)C(=O)N[C@@H](CS)C(N)=O)[C@@H](C)CC (H-AAKIILNPKFRCKAAFC-NH2),Active,,,,,< 5,35,,Activity (Escherichia coli [16]): Active
H-AARRILRWIFR-NH2,,,,,4,,,16,Activity (RAW264.7): > 89.76%
